Series [1] relates to Coxsackievirus B2. Nature of the series: Antiviral activity against Human coxsackievirus B2 Ohio-1 infected in african green monkey Vero cells after 3 days by plaque reduction assay. The class given is functional, organism-based, Coxsackievirus B2 (strain Ohio-1). The gist of the method: (§1)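 Plaque reduction assay. Vero 76 cells at 2 × 10^5/well, grown overnight to confluence in D-MEM with 10% FBS. Infected 2 h with 50–100 PFU/well, unadsorbed virus removed. Overlay of D-MEM with 1% inactivated FBS and 0.75% methylcellulose, with or without serial compound dilutions. Incubated at 37 °C for 3 days (HSV-1 KOS, CVB-2 Ohio-1) or 5 days (RSV A2). Fixed and stained with crystal violet in 50% ethanol; plaques counted; EC50 by linear regression.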

Series [2] is described as follows: Cytotoxicity against african green monkey Vero cells. The class given is cell-based. The following applies: chlorocebus sabaeus. An outline of the steps:
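Vero 76 monolayers exposed to serial compound dilutions, run in parallel on the same 24-well plates as the plaque-reduction assays. CC50 is the concentration reducing viability of mock-infected cells by 50%.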

Series [3] can be described thus: Cytotoxicity against BHK cells after 48 to 96 hrs by MTT assay. To be noted: hamster. In kind it is cell-based, Mesocricetus auratus. The gist of the method:
(§2)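 Cell seeding: MDBK at 6 × 10^5 cells/mL in MEM-E with 10% horse serum and 1 mM Na pyruvate; BHK at 1 × 10^6 cells/mL in MEM-E with 10% FBS. Serial compound dilutions, 37 °C, 5% CO2. Viability of mock-infected cells by MTT after 48–96 h; CC50 is the concentration reducing viability by 50%.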

Series [4] has as its system Vesicular stomatitis virus. Nature of the series: Antiviral activity against VSV Indiana lab infected in african green monkey Vero cells after 2 days by plaque reduction assay. In kind it is functional, organism-based.
In series [5] the test system is Bovine viral diarrhea virus 1. Nature of the series: Antiviral activity against Bovine viral diarrhea virus NADL infected in MDBK cells assessed as protection from virus-induced cytopathogenicity after 3 to 4 days by MTT method. The class given is functional, organism-based, Bovine viral diarrhea virus 1-NADL. An outline of the steps:
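Cytopathogenicity protection assay. MDBK cells at 3 × 10^4/well, grown overnight to confluence. Infected with BVDV NADL at m.o.i. 0.01 in MEM-E with 0.5% inactivated FBS, 1 mM Na pyruvate and 1% kanamycin. Serial compound dilutions added after 1 h. After 3–4 days at 37 °C, viability read by MTT; EC50 is the concentration giving 50% protection.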

For series [6], the system named is Human immunodeficiency virus 1. Nature of the series: Antiviral activity against HIV1 3B infected in human MT4 cells assessed as protection from virus-induced cytopathogenicity after 4 days by MTT method. In kind it is functional, organism-based. An outline of the steps:
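MT-4 cells, 1 × 10^4/well in RPMI with or without serial compound dilutions, infected with HIV-1 IIIB, 100 CCID50 (m.o.i. 0.01). Protection from virus-induced cytopathogenicity read by MTT.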

Series [7] deals with MT4. Nature of the series: (§3) Cytotoxicity against human MT4 cells after 96 hrs by MTT assay. The class given is cell-based. The following applies: mt4, 96 h, 96 h. An outline of the steps:
(§4)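 Exponentially growing MT-4 cells at 1 × 10^5 cells/mL in RPMI-1640 with 10% FCS, exposed to serial compound dilutions at 37 °C, 5% CO2. Viability by MTT after 96 h; CC50 is the concentration reducing viability of mock-infected cells by 50%.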

A short description of series [8]: Cytotoxicity against MDBK cells after 48 to 96 hrs by MTT assay. To be noted: cattle. The class given is cell-based, Bos taurus. The gist of the method:
as §2

The subject of series [9] is Yellow fever virus. Nature of the series: Antiviral activity against Yellow fever virus 17D infected in BHK cells assessed as protection from virus-induced cytopathogenicity after 3 to 4 days by MTT method. In kind it is functional, organism-based.
The subject of series [10] is Poliovirus 1. Nature of the series: Antiviral activity against Polio virus type1 Sabin strain Chat infected in african green monkey Vero cells after 2 days by plaque reduction assay. In kind it is functional, organism-based, Human poliovirus 1 strain Sabin. To be noted: Enterovirus C, 48 h.
A short description of series [11]: Selectivity index, ratio of CC50 for african green monkey Vero cells to EC50 for Vaccinia virus Elstree-Lister. In kind it is toxicity, cell-based. To be noted: read-out: Ratio CC50/EC50.
The nature of series [12]: as §3. The following applies: MT4 cells. The class given is cell-based. The gist of the method: as §4
Series [13] concerns Respiratory syncytial virus. Nature of the series: Antiviral activity against RSV A2 infected in african green monkey Vero cells after 5 days by plaque reduction assay. In kind it is functional, organism-based. To be noted: human respiratory syncytial virus, A2, Vero, 120 h. An outline of the steps: as §1
Series [14] concerns Vaccinia virus. Nature of the series: Antiviral activity against Vaccinia virus Elstree-Lister infected in african green monkey Vero cells after 3 days by plaque reduction assay. The class given is functional, organism-based. The following applies: Orthopoxvirus vaccinia, 72 h.
Series [15] relates to Human alphaherpesvirus 1. Nature of the series: Antiviral activity against HSV1 KOS infected in african green monkey Vero cells after 3 days by plaque reduction assay. To be noted: Human alphaherpesvirus 1, KOS, 72 h. In kind it is functional, organism-based. An outline of the steps:
as §1

A short description of series [16]: Selectivity index, ratio of CC50 for human MT4 cells to EC50 for Vaccinia virus Elstree-Lister. The class given is toxicity, cell-based. The following applies: read-out: Ratio CC50/EC50.
Series [17] concerns Bovine viral diarrhea virus 1. Nature of the series: Antiviral activity against Bovine viral diarrhea virus NADL infected in MDBK cells assessed as inhibition of viral replication administered up to 4 hrs post infection measured after 24 to 36 hrs by plaque reduction assay. The following applies: Bovine viral diarrhea virus 1-NADL. The class given is functional, organism-based. The gist of the method: (§5)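 MDBK monolayers inoculated at room temperature with BVDV NADL, 300 PFU (m.o.i. 0.01 PFU/cell), 60 min adsorption, washed, kept in MEM-E + 1 mM Na pyruvate + 0.5% inactivated FBS at 37 °C. Medium containing 10× compound added for one window (−1–0, 0–2, 2–4 … 12–14 h), then washed out and fresh medium given. CPE scored at 24–36 h; viral titre by plaque assay.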

Series [18] in a line: Selectivity index, ratio of CC50 for human MT4 cells to EC50 for Bovine viral diarrhea virus NADL. The class given is toxicity, cell-based. To be noted: read-out: Ratio CC50/EC50.
For series [19], the system named is Hepatitis C virus. Nature of the series: Inhibition of HCV 1b NS5B Cdelta21 RNA dependent RNA polymerase expressed in Escherichia coli after 30 mins by fluorescence assay. In kind it is functional, Hepatitis C virus subtype 1b. To be noted: 0.5 h. The gist of the method: (§6)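 N-His-tagged NS5B from E. coli Rosetta2(DE3)pLysS (BVDV C-terminal Δ24; HCV1b Δ21), Ni-NTA purified, 500–600 ng per 20 µL reaction. Template 10 µg/mL poly(rC), primer 0.1 µg/mL oligo(rG)12, substrate 80 µM GTP; 20 mM Tris pH 7.0, 0.5 mM MnCl2 or 5 mM MgCl2, 5% DMSO. Enzyme pre-incubated with drug 30 min at room temperature.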

The nature of series [20]: Inhibition of Bovine viral diarrhea virus NADL NS5B Cdelta24 RNA dependent RNA polymerase expressed in Escherichia coli after 30 mins by fluorescence assay. Details: species or system Bovine viral diarrhea virus 1-NADL. The gist of the method:
as §6

Series [21] relates to Bovine viral diarrhea virus 1. Nature of the series: Antiviral activity against Bovine viral diarrhea virus NADL infected in MDBK cells assessed as inhibition of post viral entry pre-budding stage of replication administered at 13 hrs post infection measured after 24 to 36 hrs by plaque reduction assay. In kind it is functional, organism-based. The following applies: Bovine viral diarrhea virus 1-NADL. An outline of the steps: as §5

For series [22], the system named is Bovine viral diarrhea virus 1. Nature of the series: Antiviral activity against Bovine viral diarrhea virus NADL infected in MDBK cells assessed as protection from virus-induced cytopathogenicity administered up to 6 hrs post infection measured after 24 to 36 hrs by plaque reduction assay. In kind it is functional, organism-based. To be noted: Bovine viral diarrhea virus 1-NADL. The gist of the method:
as §5

Series [23] deals with Hepatitis C virus. Nature of the series: Antiviral activity against HCV Con1 expressed in human HuH7 cells assessed as NS4A expression after 72 hrs by ELISA-based replicon assay. The class given is functional, organism-based, Hepacivirus hominis. The following applies: isolate Con1, Huh-7, 72 h. An outline of the steps: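 GS4.1 cells (Huh-7 carrying HCV Con1 subgenomic replicon) at 7.5 × 10^3/well. Ten twofold compound dilutions (top 75 µM), 0.5% DMSO, 72 h at 37 °C; replicon-free Huh-7 as negative control. NS4A measured by ELISA with anti-NS4A mAb A-236, peroxidase secondary and o-phenylenediamine, absorbance 492 nm. EC50 by four-parameter sigmoidal fit.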

A short description of series [24]: Cytotoxicity against human HuH7 cells after 72 hrs. In kind it is cell-based, Huh-7. An outline of the steps: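 GS4.1 replicon cells treated as in the replicon assay (twofold dilutions up to 75 µM, 72 h). Viability by CellTiter 96 AQueous One Solution; CC50 from % cytotoxicity versus concentration.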
Series [25] can be described thus: Selectivity index, ratio of CC50 for MDBK cells to EC50 for Bovine viral diarrhea virus NADL. The class given is toxicity, cell-based. To be noted: cattle, read-out: Ratio CC50/EC50.
Where [26] appears, read: Bovine viral diarrhea virus isolates and strains, MDBK.

Molecules are shown by their SMILES. The source made the active and inactive calls.

Take `O=C(CN1CCOCC1)Nc1ccc(-c2nc3cc(Cl)c(Cl)cc3[nH]2)cc1`: the EC50 in series [1] (vero) is more than 100 µM; in series [5] (mdbk) it was more than 100000 nM; in series [9], more than 100 µM. Besides, the CC50 in series [2], in series [3], in series [7] and in series [8] (mdbk) was more than 100 µM in each case. Moreover, the result in series [4] and in [6] was inactive.
Regarding `O=[N+]([O-])c1ccc(-c2nc3cc(Cl)c(Cl)cc3[nH]2)cc1`, the EC50 in series [1] (Enterovirus B, Vero, 72 h) is more than 100 µM; in [10], more than 100 µM; in [5] (setting [26]), more than 56000 nM; in series [9], more than 100 µM; in series [13], more than 100 µM; in series [14] it was 100 nM. In series [15], this compound displayed an EC50 of more than 100 µM. Further, the CC50 is not below 100 µM in [2], more than 100 µM in series [3] and 56 µM in series [8] (MDBK cells). For the same compound, the selectivity ratio is not below 1000 in series [11] and 170 in series [16]. For the same compound, the result in [4] and in series [6] was inactive. The compound also registered a CC50 at 96 h in series [12] of 17 µM.
In the case of `CC(=O)Nc1ccc(-c2nc3cc([N+](=O)[O-])ccc3[nH]2)cc1`, the EC50 in series [1] (Enterovirus B, Vero, 72 h) is more than 100 µM; in series [10] it was more than 100 µM; in [5] (setting [26]), 800 nM; in series [9] it was more than 100 µM; in series [23], 38 µM; in [15], more than 100 µM. The CC50 in [2], in series [3] and in series [8] (MDBK cells) was more than 100 µM in each case. Besides, the result in [17], in series [21] and in series [22] was Active. Moreover, the selectivity ratio in [18] and in series [25] was more than 125 in each case. For the same compound, the IC50 in series [19] amounted to 30 µM; in series [20], 12 µM. The outcome in series [4] and in series [6] was inactive. Further, in [12], the CC50 at 96 h is more than 100 µM. Further, the CC50 at 72 h in series [24] was more than 90 µM.
For `CC(=O)Nc1ccc(-c2nc3cc(Cl)c(Cl)cc3[nH]2)cc1`, the EC50 in series [1] (Enterovirus B, Vero, 72 h) was more than 100 µM; in series [10] it was more than 100 µM; in series [5] (setting [26]) it was 1000 nM; in [9], more than 100 µM; in series [23] it was 32 µM; in series [15] it was more than 100 µM. Moreover, the CC50 is more than 100 µM in [2], more than 100 µM in [3] and 58 µM in [8] (MDBK cells). Also, the selectivity ratio in series [18] was more than 100; in [25] it was 58. In addition, the IC50 in [19] turned out to be 5 µM; in series [20] it was 3 µM. Further, the result in series [4] and in series [6] was inactive. The compound further returned a CC50 at 96 h in series [12] of more than 100 µM. The compound further displayed a CC50 at 72 h in [24] of more than 75 µM.

The values are drawn from ChEMBL document CHEMBL1156237, “Antiviral activity of benzimidazole derivatives. II. Antiviral activity of 2-phenylbenzimidazole derivatives” (Bioorg Med Chem, 2010).
